# According to PubChem BioAssay AID652163 (Broad Institute, 2013):
# Hit rate of the full screen: of about 360,000 compounds, about 500 (0.14%) were called active.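 The calls were made as follows: active = mean inhibition of at least 70% across replicates, with every replicate also reaching that level; inconclusive = mean inhibition reaches 70% but some replicates fall short; inactive = mean inhibition below 70%.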 For the sample, actives were picked, then their nearest neighbours and some compounds at random.
# Biological target: Protein S100-A4 (Homo sapiens) (UniProt P26447)
# Sequence (P26447 whole entry, looked up): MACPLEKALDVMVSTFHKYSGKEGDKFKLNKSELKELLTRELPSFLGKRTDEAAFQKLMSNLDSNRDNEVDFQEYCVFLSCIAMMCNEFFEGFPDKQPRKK
# Test: human S100A4 protein-peptide interaction blockers – biochemical, fluorescence polarization, TAMRA-MyoIIA peptide, primary screen (AID 652163)
# Settings: at 10.7 µM, active compounds read high
# Procedure, shortened: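 Material: S100A4 monomer (human). Medium: Calcium-containing HEPES buffer, pH 7.2. Probe or stimulus: labelled myosin peptide probe, 5 nM. Compound dosing: one concentration per compound. Timing: polarization read 5 min after assay mix addition, stable 5–60 min. Benchmarks: DMSO as neutral control, TFP as positive control.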
row,Structure (SMILES),inhibition
1,O=C(Nc1ccccc1F)N[C@H]1CC[C@@H](CCNS(=O)(=O)c2ccc(F)cc2)O[C@@H]1CO,-5.07% (inactive)
2,CO[C@H]1CN(C)C(=O)c2cc(NS(=O)(=O)c3ccccc3)ccc2OC[C@H](C)NC[C@@H]1C,-2.03% (inactive)
3,Nc1ncnc2c1ncn2C1OC(CO)CC1O (configuration not stated),0.763% (inactive)
4,COc1ccc(NC(=O)N(C)C[C@@H]2OCCCC[C@@H](C)Oc3ccc(NC(=O)C4CCCCC4)cc3C(=O)N([C@@H](C)CO)C[C@@H]2C)cc1,2.51% (inactive)
5,CO[C@H]1CN(C)C(=O)c2ccc(NC(C)=O)cc2OC[C@H](C)N(C(=O)c2ccccc2)C[C@H]1C,-4.17% (inactive)
6,C[C@H]1CN([C@@H](C)CO)C(=O)c2cccc(NC(=O)c3ccncc3)c2O[C@H]1CN(C)C,13.8% (inactive)
7,CCCC(O)C#Cc1cnc2c(c1)C(=O)N([C@H](C)CO)C[C@H](C)[C@H](CN(C)S(=O)(=O)c1ccc(C#N)cc1)O2 (some centres not stated),-4.33% (inactive)
8,COc1cccc(NC(=O)c2ccc3c(SCC(=O)O)c4c(nc3c2)CCCC4)c1,6.49% (inactive)
9,C[C@@H]1CN([C@H](C)CO)C(=O)c2cccc(NS(=O)(=O)c3ccc(Cl)cc3)c2O[C@H]1CN(C)C(=O)NC1CCCCC1,3.25% (inactive)
10,C[C@@H]1CN([C@H](C)CO)C(=O)c2cc(NS(=O)(=O)c3cccs3)ccc2O[C@@H](C)CCCCO[C@H]1CN(C)Cc1ccc(C(F)(F)F)cc1,15.3% (inactive)
11,CC(C)(O)C#Cc1ccc([C@H]2[C@H]3CN(C(=O)c4ccncc4)CCCCN3[C@H]2CO)cc1,-11.2% (inactive)
12,C[C@@H]1CN([C@@H](C)CO)C(=O)Cc2cc(NC(=O)Nc3cccc4ccccc34)ccc2O[C@H]1CN(C)CC1CCCCC1,8.63% (inactive)
13,CO[C@H]1CN(C)C(=O)c2ccc(NC(=O)c3nc4ccccc4s3)cc2OC[C@H](C)N(Cc2cccnc2)C[C@@H]1C,-1.61% (inactive)
14,C[C@@H]1CCCCO[C@H](CN(C)Cc2ccccc2)[C@H](C)CN([C@H](C)CO)C(=O)c2cc(NS(=O)(=O)c3ccc(Cl)cc3)ccc2O1,-1.24% (inactive)
15,CN(C)C(=O)c1ccc(-c2ccc([C@@H]3[C@@H](CO)N4CCCCN(CC5CC5)C[C@H]34)cc2)cc1,11.7% (inactive)
16,Cc1noc(C)c1NC(=O)N(C)C[C@@H]1OCCCC[C@H](C)Oc2ccc(NC(=O)CCC(F)(F)F)cc2C(=O)N([C@@H](C)CO)C[C@@H]1C,5.68% (inactive)
17,CCC(=O)N1CCCCN2[C@H](C1)[C@@H](c1ccc(/C=C/c3ccccc3)cc1)[C@@H]2CO,3.9% (inactive)
18,COCCNC(=O)[C@H]1[C@H](CO)[C@H]2Cn3c(ccc(-c4ccccc4F)c3=O)[C@H]2N1C(=O)C1CCC1,-0.238% (inactive)
19,CN1c2ccc(-c3cccc(F)c3)cc2[C@H]2[C@H](CCN2C(=O)c2cccc(F)c2)[C@H]1CO,-3.81% (inactive)
20,O=C(c1cnccn1)N1CC(=O)N2[C@H](C1)[C@@H](c1ccc(C#CC3CCCC3)cc1)[C@@H]2CO,-1.65% (inactive)
21,CN1C(=O)c2cc(NC(=O)C3CCC3)ccc2OC[C@@H]2O[C@@H](CC(=O)NCc3ccccc3F)CC[C@@H]21,88.8% (active)

row,Structure (SMILES),inhibition
1,CO[C@H]1CN(C)C(=O)c2cc(NC(=O)C3CC3)ccc2OC[C@H](C)N(Cc2ccccc2)C[C@H]1C,3.65% (inactive)
2,CNS(=O)(=O)c1ccc2c(c1)[nH]c(=S)n2C,82.4% (active)
3,CO[C@H]1CN(C)C(=O)c2cc(NC(=O)Nc3ccc4c(c3)OCO4)ccc2OC[C@@H](C)NC[C@@H]1C,127% (active)
4,CCS(=O)(=O)N1[C@H](CO)[C@@H](c2ccccc2)C12CN(C(=O)C1CCC1)C2,-10% (inactive)
5,O=C(C[C@@H]1CC[C@@H](NC(=O)Nc2ccc(F)cc2)[C@@H](CO)O1)NCCN1CCCC1,-3.14% (inactive)
6,COc1ccc2c3c([nH]c2c1)[C@H](CO)N(C(=O)Nc1cccc(F)c1)CC31CCN(S(=O)(=O)c2ccccc2)CC1,-4.14% (inactive)
7,C[C@@H]1CCCCO[C@@H](CN(C)C(=O)C2CCCCC2)[C@@H](C)CN([C@H](C)CO)C(=O)c2cc(NC(=O)c3ccccc3)ccc2O1,5.47% (inactive)
8,O=C(C[C@H]1C=C[C@H](NC(=O)CN2CCOCC2)[C@@H](CO)O1)NCc1cccc(F)c1,2.82% (inactive)
9,COc1ccc(CN(C)C[C@H]2Oc3ccc(NC(=O)Cn4cnnn4)cc3CC(=O)N([C@@H](C)CO)C[C@@H]2C)cc1,6.98% (inactive)
10,O=C(NCC1CC1)[C@H]1[C@H](CO)[C@H]2Cn3c(ccc(/C=C/c4ccccc4)c3=O)[C@@H]1N2C(=O)C1CCC1,5.09% (inactive)
11,O=C(NCC1CC1)[C@@H]1[C@@H](CO)[C@@H]2Cn3c(ccc(-c4ccccc4)c3=O)[C@H]1N2C(=O)C1CC1,5.45% (inactive)
12,C[C@@H]1CN([C@H](C)CO)C(=O)c2cc(NC(=O)Cn3cnnn3)ccc2O[C@@H]1CN(C)CC1CC1,13.2% (inactive)
13,CO[C@@H]1CN(C)C(=O)c2cc(NC(=O)c3cc(C)on3)ccc2OC[C@@H](C)N(C(C)=O)C[C@@H]1C,-1.83% (inactive)
14,CO[C@@H]1CN(C)C(=O)c2cc(NC(=O)C3CCC3)ccc2OC[C@H](C)N(C(=O)CN(C)C)C[C@@H]1C,1.09% (inactive)
15,COc1ccc(CN(C)C[C@H]2Oc3c(NC(=O)Nc4ccccc4)cccc3C(=O)N([C@@H](C)CO)C[C@@H]2C)cc1,91.2% (active)
16,CCCN1[C@H](C(=O)N2CCCCC2)[C@@H](CO)[C@@H]2Cn3c(ccc(-c4ccccc4F)c3=O)[C@@H]21,89.8% (active)
17,CCCNC(=O)N1CC(=O)N2[C@H](CO)[C@@H](c3ccc(-c4ccc(F)cc4)cc3)[C@H]2C1,120% (active)
18,C[C@H]1CN([C@@H](C)CO)C(=O)c2cccc(NC(=O)Nc3ccc(C(F)(F)F)cc3)c2O[C@H]1CN(C)CC1CCCCC1,0.766% (inactive)
19,C[C@H](CO)N1C[C@H](C)[C@@H](CN(C)C(=O)NC2CCCCC2)Oc2ccc(NC(=O)c3ccncc3)cc2CC1=O,5.06% (inactive)
20,CCCC(=O)Nc1ccc2c(c1)OC[C@H](C)N(CCC(F)(F)F)C[C@@H](C)[C@H](OC)CN(C)C2=O,-10.8% (inactive)
21,CCCNC(=O)N1C[C@H](O)COC[C@H]2O[C@@H](CC(=O)NCc3ccncn3)CC[C@@H]21,1.59% (inactive)
